The record followed here is ChEMBL document CHEMBL1135801, “Synthesis, structure, and activity of diclofenac analogues as transthyretin amyloid fibril formation inhibitors” (J Med Chem, 2002).

Assay [1] deals with Transthyretin (Homo sapiens) (UniProt P02766). Nature of the assay: Inhibition of L55P TTR fibril formation was measured at OD400. Type of assay: functional. In short, it runs like this:
(§1)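 Stagnant fibril formation assay. TTR at 0.4 mg/mL in 10 mM sodium phosphate, 100 mM KCl, 1 mM EDTA, pH 7.6, was preincubated 30 min at 37 °C with compound added from DMSO stock. Acetate buffer then lowered the pH to 4.2 (wild type) or 5 (V30M, L55P), and samples stood unagitated 72 h at 37 °C. After vortexing, turbidity was read at 400 nm and expressed as percent of the no-inhibitor sample. Triplicates.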

For assay [2] the target is unchanged. Nature of the assay: Inhibition of V30M TTR fibril formation at OD400. Format: functional. An outline of the steps:
as §1

Assay [3] has the same target. The assay is described as follows: Inhibition of wild type TTR fibril formation at OD400. Format: functional. An outline of the steps:
as §1

Assay [4] can be described thus: First dissociation constant of the binding of compound to V30M TTR. Type of assay: functional. In short, it runs like this:
(§2)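 Isothermal titration calorimetry at pH 7.6 (100 mM phosphate, 100 mM KCl, 1 mM EDTA). A 435 µM ligand solution in this buffer, concentration set by ε280 = 10 400 M-1 cm-1, was titrated into cells holding 21.1 µM wild type, 20.1 µM V30M or 20.0 µM L55P TTR.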

Assay [5] is described as follows: Second dissociation constant of the binding of compound to V30M TTR. Format: functional. In short, it runs like this:
as §2

The target in assay [6] is Transthyretin (Homo sapiens) (UniProt P02766). Nature of the assay: First dissociation constant of the binding of compound to L55P TTR. Type of assay: functional. An outline of the steps:
as §2

Assay [7] has the same target. The assay is described as follows: Second dissociation constant of the binding of compound to L55P TTR. Format: functional. An outline of the steps:
as §2

For assay [8] the target is unchanged. The assay is described as follows: First dissociation constant of the binding of compound to wild type TTR. Format: functional. In short, it runs like this: as §2
For assay [9] the target is unchanged. The assay is described as follows: Second dissociation constant of the binding of compound to wild type TTR. Type of assay: functional. In short, it runs like this: as §2
The target is the same in assay [10]. The assay is described as follows: Quaternary structure of the soluble protein after incubation of 3.6 uM L55P TTR with 10.8 uM of compound. Type of assay: functional. An outline of the steps:
(§3)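 3.6 µM TTR (wild type, V30M or L55P) was held 72 h with 10.8 µM compound under stagnant fibril formation conditions at the variant's pH maximum. Precipitate was removed by spinning at 14 000 rpm, and the supernatant was analysed by analytical ultracentrifugation to give % tetramer, monomer and aggregate and MW.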

The target is the same in assay [11]. The assay is described as follows: Quaternary structure of the soluble protein after incubation of 3.6 uM V30M TTR with 10.8 uM of compound. Format: functional. In short, it runs like this:
as §3

For assay [12] the target is unchanged. Nature of the assay: Quaternary structure of the soluble protein after incubation of 3.6 uM wild type TTR with 10.8 uM of compound. Format: functional. In short, it runs like this:
as §3

Assay [13] has the same target. Nature of the assay: (§4) Quaternary structure of the soluble protein after incubation of 3.6 uM of compound. Format: functional.
The target is the same in assay [14]. Described as §4. Type of assay: functional. This is another data set of the same source.
Assay [15] has the same target. Described as §4. Format: functional. This is another data set of the same source.
The target is the same in assay [16]. Nature of the assay: Quaternary structure of the soluble protein after incubation of 10.8 uM of compound.

Bounds are passed on as bounds.

Consider `CCCc1ccccc1Nc1c(Cl)cccc1Cl`, for which the Formation in assay [1] worked out at 90%; in assay [2], 85%; in assay [3], 100%.
With `O=C(O)c1ccccc1Nc1c(Cl)cccc1Cl`, the Formation in assay [2] is 27%; in assay [3], 30%.
In the case of `COC(=O)Cc1ccccc1Nc1c(Cl)cccc1Cl`, the Formation in assay [1] is 90%; in assay [2], 90%; in assay [3] it was 78%.
For `O=C(O)c1ccccc1Nc1cc(Cl)cc(Cl)c1`, the Formation worked out at 50% in [1], 30% in assay [2] and 34% in assay [3].
In the case of `O=C(O)Cc1ccccc1Nc1c(Cl)cccc1Cl`, the Kd1 in [4] came out at 160 nM; in assay [6], 380 nM; in assay [8], 60 nM. The Kd2 was 3.9 µM in assay [5], 6.18 µM in assay [7] and 1200 nM in [9]. For the same molecule, the Formation in assay [1] is 72%; in [2] it was 33%; in [3], 35%.
Consider `CCc1ccccc1Nc1c(Cl)cccc1Cl`, for which the Formation in [1] amounted to 85%; in [2], 70%; in assay [3] it was 82%.
With `O=C(O)c1cc(Cl)c(Nc2ccc([N+](=O)[O-])cc2)c(Cl)c1`, the Formation in assay [1] was 75%; in assay [2], 33%; in assay [3], 40%. Also, the Tetramer in [10] is more than 95%; in [11], 90%; in assay [12], 93%. For the same molecule, the Aggregate in [11] was determined as 10%; in [12], 7%.
Turning to `O=C(O)Cc1ccccc1Nc1c(Cl)cc(C(=O)O)cc1Cl`, the Formation in [1] was 45%; in assay [2], 28%; in assay [3], 32%. Further, the Tetramer in assay [13] was 95%; in [14], more than 95%; in [15], 95%. The Monomer in [16] came to 5%.
On to `OCCc1ccccc1Nc1c(Cl)cccc1Cl`, for which the Formation in assay [1] is 90%; in assay [2], 62%; in assay [3], 60%.
As for `NC(=O)Cc1ccccc1Nc1c(Cl)cccc1Cl`, the values for the Formation in assay [2] and in [3] were 67% and 65%, respectively.
Turning to `CC(C)c1ccccc1Nc1c(Cl)cccc1Cl`, the Formation in assay [1] worked out at 90%; in assay [2] it was 80%; in assay [3], 85%.
For `ClCCc1ccccc1Nc1c(Cl)cccc1Cl`, in that order: 90%, 70% and 75%.
In the case of `O=C(O)Cc1ccccc1Nc1cc(Cl)cc(Cl)c1`, the Formation in [1] was 53%; in assay [2], 27%; in assay [3] it was 30%. Further, the Tetramer in [13] was 76%; in assay [14] it was more than 95%; in assay [15] it was more than 95%. The Aggregate in assay [16] came out at 24%.
